From PubChem
UCH37 DUB inh: blocks the human deubiquitinase UCH37; actives 0.33% (n = 330,000); Q9Y5K5; AID 588478; inhibition, % (concentration not given with the values); purified proteasome/UCH37, Ub-AMC cleavage fluorescence;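 active = mean inhibition over replicate wells above about 20%, limit read from the data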
Target sequence (Q9Y5K5 whole entry, looked up): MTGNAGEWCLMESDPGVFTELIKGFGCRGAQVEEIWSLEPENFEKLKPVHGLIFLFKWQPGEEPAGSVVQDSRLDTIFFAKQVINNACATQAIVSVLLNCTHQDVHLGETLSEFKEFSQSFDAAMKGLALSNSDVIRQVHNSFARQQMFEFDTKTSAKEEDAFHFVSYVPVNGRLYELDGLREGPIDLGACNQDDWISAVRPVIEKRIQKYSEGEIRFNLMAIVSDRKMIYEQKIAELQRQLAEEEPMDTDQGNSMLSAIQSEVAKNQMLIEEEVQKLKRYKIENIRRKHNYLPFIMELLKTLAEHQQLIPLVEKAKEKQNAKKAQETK
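Material: human UCH37 enzyme supplied as purified proteasome complex / Amount: 0.15 nM proteasome as dispensed / Buffer or medium: pH 7.4 Tris-HCl (50 mM) with ovalbumin, ATP-MgCl2, DTT / Times: preincubation 30 min, reaction 25 min, room temperature / Technique: AMC fluorescence from Ub-AMC cleavage, excitation 355 nm, emission 460 nm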
beta cell repl: inducers of beta-cell replication in MIN6 cells. MIN6 cells proliferation, ATPlite luminescence, 48 h; cells starved in 0.2% serum; 100% = growth in 10% serum. proliferation, % at 10 µM. actives 0.29% (n = 330,000);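 active = compounds whose signal lies at least 3.5 SD above the mean of all wells on their plate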
CR mimetic SO: caloric restriction mimetics inhibiting age-related superoxide in yeast. S. cerevisiae aged cells, superoxide DHE fluorescence; active compounds read low. superoxide response (% of plate mean), % at 10 µM. actives 0.18% (n = 330,000). AID 2690;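 active = superoxide response under a set limit, about three screen SD below normal, cut at about 65% in these data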;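 note: yeast aged for seven days with compound at 30 °C before DHE staining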
NR1D1 modulator: modulators of human Rev-erb alpha DNA binding; P20393; Rev-erbα–FITC-DNA binding, fluorescence polarization, 90 min; activity, % at 10 µM; actives 0.79% (n = 370,000); AID 1259318;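 active = activity above about 14%, limit read from the data; passing the limit was not always enough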
Rce1 inh: yeast Ras-converting enzyme inhibition. Q03530. yeast membranes, quenched prenylated peptide cleavage fluorescence. calls only. actives 0.27% (n = 290,000). AID 2563;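 active = fall in fluorescence gain of 50% or more versus controls, with final raw signal at or below 3038400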
PG9 Ab binder: PG9 antibody binding by small molecule | TR-FRET gp120-PG9 antibody binding | inhibition, % at 6.7 µM | actives 0.43% (n = 360,000) | AID 624416; in the data active = inhibition above about 8.5%
PG9 bind confirm: PG9 antibody binding, confirmed; actives 90% (n = 1,500); TR-FRET PG9 antibody binding, biochemical; shares compounds with PG9 Ab binder; inhibition, % at 6.7 µM; in the data active = inhibition above about 9%
PGV04 Ab binding: binds control antibody PGV04 in PG9 binder counter-screen; shares compounds with PG9 Ab binder; TR-FRET PGV04 antibody-gp120 binding, biochemical; inhibition, % at 6.7 µM; actives 95% (n = 1,500); in the data active = inhibition above about 9.5%
Rev-erbA confirm: Rev-erb alpha (human) modulation, hit confirmation; shares compounds with NR1D1 modulator; Rev-erb alpha FITC-DNA binding, fluorescence polarization, 90 min; activation, % at 25 µM; actives 61% (n = 3,000);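 active = activation at or above a set limit, or at least 3 SD above the negative control mean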
RORg counter: RORgamma DNA-binding activity, dose-response counter-screen; IC50, µM; shares compounds with NR1D1 modulator; actives 8% (n = 910); purified RORgamma protein-FITC-DNA binding, fluorescence polarization;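 active = Compounds whose fitted half-maximal concentration for disrupting protein-DNA binding is below 10 micromolar; the record names Rev-erb in its text, so the target is in doubt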
Hits are given with their value; – = inactive; · = no result shown. Only some compounds are listed: those with a hit (about 1.9% of all), similar ones and a draw of the others.

SMILES	UCH37 DUB inh	beta cell repl	CR mimetic SO	NR1D1 modulator	Rce1 inh	PG9 Ab binder	PG9 bind confirm	PGV04 Ab binding	Rev-erbA confirm	others
N#Cc1nc(-c2ccc(OCc3ccccc3)cc2)oc1N1CCC(C(N)=O)CC1	–	–	–	41	–	9.5	9.1	16	–
O=C(COc1ccc2ccccc2c1Br)NNC(=O)Nc1ccccc1	–	–	–	281	–	37	41	48	381	RORg counter=4
Cc1nnc2c(NCCc3ccccc3)nc3ccccc3n12	–	–	–	–	–	11	49	62	·
Cc1nnsc1C(=O)Nc1ccc(Cl)cc1	–	–	–	–	·	–	·	·	·
O=c1sc(N2CCN(c3ccc(F)cc3)CC2)nc2ccsc12	–	–	–	146	–	23	57	83	96	RORg counter=–
O=C(Nc1ccsc1C(=O)NC1CCCCC1)c1ccccc1	–	–	–	–	–	28.5	24.9	31.1	·
COc1ccccc1NC(=O)c1sc2ncn(Cc3cccc4ccccc34)c(=O)c2c1C	–	–	–	117	–	13	11	24	49	RORg counter=–
Cn1cccc1CC(=O)NN=Cc1cccs1	–	·	·	·	·	·	·	·	·
CCOc1ccc(C(=O)Nc2ccc(N3CCN(C)CC3)cc2)cc1	–	–	–	–	–	–	·	·	·
Cc1ccc(OCC(=O)NN=C2CC(=O)CC(C)(C)C2)c(Br)c1	–	·	·	·	·	·	·	·	·
CC(=O)c1ccc(-n2ccnc2)cc1	–	–	–	–	–	–	·	·	·
CCOC(=O)c1cc2sc(C)cc2n1CC(=O)NCCc1ccccc1	–	–	–	32	–	55	49	53	–
CCCOc1ccc2cc(C(=O)NCc3ccccc3)c(=O)oc2c1	–	–	–	70	–	11	38	56	29
Cc1ccc(C=C2C=C(c3ccccc3)OC2=O)cc1	·	·	·	–	·	–	·	·	·
O=S(=O)(c1cccs1)N1CCN(c2ccccc2F)CC1	–	–	–	–	–	–	·	·	·
O=C1c2cccc3c(N4CCCCC4)ccc(c23)C(=O)N1c1ccccn1	–	–	–	–	–	–	·	·	·
COc1ccc(C(=O)Cn2cnc3ccc(Cl)cc3c2=O)cc1F	–	–	–	33	–	21	36	48	32	RORg counter=–
CCn1c2ccccc2c2cnc(N=CN(C)C)c(C#N)c21	–	–	–	–	–	–	·	·	·
CCOC(=O)c1nn(-c2cccc(OC)c2)c2nc(CC)c(C#N)c(=O)n12	–	–	–	37	–	28	21	25	–
CCCS/C(N)=N/N=Cc1ccccc1O	–	·	·	·	·	·	·	·	·
COc1cccc(C2C(C(=O)c3ccco3)=C(O)C(=O)N2CCN(C)C)c1OC (stereo not given)	–	–	–	–	–	–	·	·	·
CCn1c2ccccc2c2cc(NC(=O)COC(=O)c3ccccc3F)ccc21	–	–	–	25	–	28	33	56	23
CCC(=O)c1cn(CC(=O)Nc2cc(C)ccc2C)c2ccccc12	–	–	–	32	–	19	16	22	21
COc1cccc(C2C(C(=O)c3cc4ccccc4o3)=C(O)C(=O)N2CCN(C)C)c1OC (stereo not given)	–	–	–	–	–	30	33	54	·
